# Reference: ChEMBL document CHEMBL3421570, “Combinatorial Libraries As a Tool for the Discovery of Novel, Broad-Spectrum Antibacterial Agents Targeting the ESKAPE Pathogens” (J Med Chem, 2015)
# Calls of active or inactive are those of the source. No cut-off for these calls is given here.
# Test system: Staphylococcus aureus
# Experiment: Antimicrobial activity against Staphylococcus aureus assessed as inhibition of microbial growth at 45 uM after 24 hrs
# Type: functional, organism-based
# In short: (§1)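 Broth microdilution single-concentration read: overnight cultures diluted 1:1000, compound in DMF (≤2.0%) added, 37°C for 24 h, growth inhibition scored visually by lack of turbidity; triplicate. Gram-positives grown in TSB, Gram-negatives in LB.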
row,SMILES,growth inhibition (GI)
1,CCCC[C@H]1CN(CCCC[C@H]2CNC(=N)N2CCC23CC4CC(CC(C4)C2)C3)C(=N)N1CCCCC1CCCCC1,Active
2,N=C1NC[C@H](CCCCN2C[C@H](CC3CCCCC3)N(CCc3ccc(-c4ccccc4)cc3)C2=N)N1CCc1cccc(C(F)(F)F)c1,Active
3,N=C1NC[C@H](CCCCN2C[C@H](CC3CCCCC3)N(CCc3ccc(-c4ccccc4)cc3)C2=N)N1CCCCC1CCCCC1,Active
4,CCCCCCCN1C(=N)N(CCCC[C@H]2CNC(=N)N2CCc2cccc(C(F)(F)F)c2)C[C@H]1Cc1cccc2ccccc12,Active
5,CCCC[C@H]1CN(CCCC[C@H]2CNC(=N)N2CCc2cccc(C(F)(F)F)c2)C(=N)N1CCc1ccc(-c2ccccc2)cc1,Active
6,CCCC[C@H]1CN(CCCC[C@H]2CNC(=N)N2CCCCC2CCCCC2)C(=N)N1CCc1ccc(-c2ccccc2)cc1,Active
7,CCCC[C@H]1CN(CCCC[C@H]2CNC(=N)N2CCCCC2CCCCC2)C(=N)N1CCCCC1CCCCC1,Active
8,N=C1NC[C@H](CCCCN2C[C@@H](Cc3cccc4ccccc34)N(CCCCC3CCCCC3)C2=N)N1CCCCC1CCCCC1,Active
9,N=C1NC[C@H](CCCCN2C[C@H](CC3CCCCC3)N(CCCCC3CCCCC3)C2=N)N1CCC12CC3CC(CC(C3)C1)C2,Active
10,CCCCCCCN1C(=N)N(CCCC[C@H]2CNC(=N)N2CCC23CC4CC(CC(C4)C2)C3)C[C@H]1Cc1cccc2ccccc12,Active
11,N=C1NC[C@H](CCCCN2C[C@@H](Cc3cccc4ccccc34)N(CCCCC3CCCCC3)C2=N)N1CCC12CC3CC(CC(C3)C1)C2,inactive

# Test system: Acinetobacter baumannii
# Experiment: Antimicrobial activity against Acinetobacter baumannii assessed as inhibition of microbial growth at 45 uM after 24 hrs
# Type: functional, organism-based
# In short: as §1
row,SMILES,growth inhibition (GI)
1,CCCC[C@H]1CN(CCCC[C@H]2CNC(=N)N2CCC23CC4CC(CC(C4)C2)C3)C(=N)N1CCCCC1CCCCC1,Active
2,N=C1NC[C@H](CCCCN2C[C@H](CC3CCCCC3)N(CCc3ccc(-c4ccccc4)cc3)C2=N)N1CCc1cccc(C(F)(F)F)c1,Active
3,N=C1NC[C@H](CCCCN2C[C@H](CC3CCCCC3)N(CCc3ccc(-c4ccccc4)cc3)C2=N)N1CCCCC1CCCCC1,Active
4,CCCCCCCN1C(=N)N(CCCC[C@H]2CNC(=N)N2CCc2cccc(C(F)(F)F)c2)C[C@H]1Cc1cccc2ccccc12,Active
5,CCCC[C@H]1CN(CCCC[C@H]2CNC(=N)N2CCc2cccc(C(F)(F)F)c2)C(=N)N1CCc1ccc(-c2ccccc2)cc1,Active
6,CCCC[C@H]1CN(CCCC[C@H]2CNC(=N)N2CCCCC2CCCCC2)C(=N)N1CCc1ccc(-c2ccccc2)cc1,Active
7,CCCC[C@H]1CN(CCCC[C@H]2CNC(=N)N2CCCCC2CCCCC2)C(=N)N1CCCCC1CCCCC1,Active
8,N=C1NC[C@H](CCCCN2C[C@@H](Cc3cccc4ccccc34)N(CCCCC3CCCCC3)C2=N)N1CCCCC1CCCCC1,Active
9,N=C1NC[C@H](CCCCN2C[C@H](CC3CCCCC3)N(CCCCC3CCCCC3)C2=N)N1CCC12CC3CC(CC(C3)C1)C2,Active
10,CCCCCCCN1C(=N)N(CCCC[C@H]2CNC(=N)N2CCC23CC4CC(CC(C4)C2)C3)C[C@H]1Cc1cccc2ccccc12,Active
11,N=C1NC[C@H](CCCCN2C[C@@H](Cc3cccc4ccccc34)N(CCCCC3CCCCC3)C2=N)N1CCC12CC3CC(CC(C3)C1)C2,inactive

# Test system: Enterobacter cloacae
# Experiment: Antimicrobial activity against Enterobacter cloacae assessed as inhibition of microbial growth at 45 uM after 24 hrs
# Type: functional, organism-based
# In short: as §1
row,SMILES,growth inhibition (GI)
1,CCCC[C@H]1CN(CCCC[C@H]2CNC(=N)N2CCC23CC4CC(CC(C4)C2)C3)C(=N)N1CCCCC1CCCCC1,Active
2,N=C1NC[C@H](CCCCN2C[C@H](CC3CCCCC3)N(CCc3ccc(-c4ccccc4)cc3)C2=N)N1CCc1cccc(C(F)(F)F)c1,Active
3,N=C1NC[C@H](CCCCN2C[C@H](CC3CCCCC3)N(CCc3ccc(-c4ccccc4)cc3)C2=N)N1CCCCC1CCCCC1,Active
4,CCCCCCCN1C(=N)N(CCCC[C@H]2CNC(=N)N2CCc2cccc(C(F)(F)F)c2)C[C@H]1Cc1cccc2ccccc12,Active
5,CCCC[C@H]1CN(CCCC[C@H]2CNC(=N)N2CCc2cccc(C(F)(F)F)c2)C(=N)N1CCc1ccc(-c2ccccc2)cc1,Active
6,CCCC[C@H]1CN(CCCC[C@H]2CNC(=N)N2CCCCC2CCCCC2)C(=N)N1CCc1ccc(-c2ccccc2)cc1,Active
7,CCCC[C@H]1CN(CCCC[C@H]2CNC(=N)N2CCCCC2CCCCC2)C(=N)N1CCCCC1CCCCC1,Active
8,N=C1NC[C@H](CCCCN2C[C@@H](Cc3cccc4ccccc34)N(CCCCC3CCCCC3)C2=N)N1CCCCC1CCCCC1,Active
9,N=C1NC[C@H](CCCCN2C[C@H](CC3CCCCC3)N(CCCCC3CCCCC3)C2=N)N1CCC12CC3CC(CC(C3)C1)C2,Active
10,CCCCCCCN1C(=N)N(CCCC[C@H]2CNC(=N)N2CCC23CC4CC(CC(C4)C2)C3)C[C@H]1Cc1cccc2ccccc12,Active
11,N=C1NC[C@H](CCCCN2C[C@@H](Cc3cccc4ccccc34)N(CCCCC3CCCCC3)C2=N)N1CCC12CC3CC(CC(C3)C1)C2,inactive

# Test system: Enterococcus faecium
# Experiment: Antimicrobial activity against Enterococcus faecium assessed as inhibition of microbial growth at 45 uM after 24 hrs
# Type: functional, organism-based
# In short: as §1
row,SMILES,growth inhibition (GI)
1,CCCC[C@H]1CN(CCCC[C@H]2CNC(=N)N2CCC23CC4CC(CC(C4)C2)C3)C(=N)N1CCCCC1CCCCC1,Active
2,N=C1NC[C@H](CCCCN2C[C@H](CC3CCCCC3)N(CCc3ccc(-c4ccccc4)cc3)C2=N)N1CCc1cccc(C(F)(F)F)c1,Active
3,N=C1NC[C@H](CCCCN2C[C@H](CC3CCCCC3)N(CCc3ccc(-c4ccccc4)cc3)C2=N)N1CCCCC1CCCCC1,Active
4,CCCCCCCN1C(=N)N(CCCC[C@H]2CNC(=N)N2CCc2cccc(C(F)(F)F)c2)C[C@H]1Cc1cccc2ccccc12,Active
5,CCCC[C@H]1CN(CCCC[C@H]2CNC(=N)N2CCc2cccc(C(F)(F)F)c2)C(=N)N1CCc1ccc(-c2ccccc2)cc1,Active
6,CCCC[C@H]1CN(CCCC[C@H]2CNC(=N)N2CCCCC2CCCCC2)C(=N)N1CCc1ccc(-c2ccccc2)cc1,Active
7,CCCC[C@H]1CN(CCCC[C@H]2CNC(=N)N2CCCCC2CCCCC2)C(=N)N1CCCCC1CCCCC1,Active
8,N=C1NC[C@H](CCCCN2C[C@@H](Cc3cccc4ccccc34)N(CCCCC3CCCCC3)C2=N)N1CCCCC1CCCCC1,Active
9,N=C1NC[C@H](CCCCN2C[C@H](CC3CCCCC3)N(CCCCC3CCCCC3)C2=N)N1CCC12CC3CC(CC(C3)C1)C2,Active
10,CCCCCCCN1C(=N)N(CCCC[C@H]2CNC(=N)N2CCC23CC4CC(CC(C4)C2)C3)C[C@H]1Cc1cccc2ccccc12,Active
11,N=C1NC[C@H](CCCCN2C[C@@H](Cc3cccc4ccccc34)N(CCCCC3CCCCC3)C2=N)N1CCC12CC3CC(CC(C3)C1)C2,inactive

# Test system: Klebsiella pneumoniae
# Experiment: Antimicrobial activity against Klebsiella pneumoniae assessed as inhibition of microbial growth at 45 uM after 24 hrs
# Type: functional, organism-based
# In short: as §1
row,SMILES,growth inhibition (GI)
1,CCCC[C@H]1CN(CCCC[C@H]2CNC(=N)N2CCC23CC4CC(CC(C4)C2)C3)C(=N)N1CCCCC1CCCCC1,Active
2,N=C1NC[C@H](CCCCN2C[C@H](CC3CCCCC3)N(CCc3ccc(-c4ccccc4)cc3)C2=N)N1CCc1cccc(C(F)(F)F)c1,Active
3,N=C1NC[C@H](CCCCN2C[C@H](CC3CCCCC3)N(CCc3ccc(-c4ccccc4)cc3)C2=N)N1CCCCC1CCCCC1,Active
4,CCCCCCCN1C(=N)N(CCCC[C@H]2CNC(=N)N2CCc2cccc(C(F)(F)F)c2)C[C@H]1Cc1cccc2ccccc12,Active
5,CCCC[C@H]1CN(CCCC[C@H]2CNC(=N)N2CCc2cccc(C(F)(F)F)c2)C(=N)N1CCc1ccc(-c2ccccc2)cc1,Active
6,CCCC[C@H]1CN(CCCC[C@H]2CNC(=N)N2CCCCC2CCCCC2)C(=N)N1CCc1ccc(-c2ccccc2)cc1,Active
7,CCCC[C@H]1CN(CCCC[C@H]2CNC(=N)N2CCCCC2CCCCC2)C(=N)N1CCCCC1CCCCC1,Active
8,N=C1NC[C@H](CCCCN2C[C@@H](Cc3cccc4ccccc34)N(CCCCC3CCCCC3)C2=N)N1CCCCC1CCCCC1,Active
9,N=C1NC[C@H](CCCCN2C[C@H](CC3CCCCC3)N(CCCCC3CCCCC3)C2=N)N1CCC12CC3CC(CC(C3)C1)C2,Active
10,CCCCCCCN1C(=N)N(CCCC[C@H]2CNC(=N)N2CCC23CC4CC(CC(C4)C2)C3)C[C@H]1Cc1cccc2ccccc12,Active
11,N=C1NC[C@H](CCCCN2C[C@@H](Cc3cccc4ccccc34)N(CCCCC3CCCCC3)C2=N)N1CCC12CC3CC(CC(C3)C1)C2,inactive

# Test system: Pseudomonas aeruginosa
# Experiment: Antimicrobial activity against Pseudomonas aeruginosa assessed as inhibition of microbial growth at 45 uM after 24 hrs
# Type: functional, organism-based
# In short: as §1
row,SMILES,growth inhibition (GI)
1,CCCC[C@H]1CN(CCCC[C@H]2CNC(=N)N2CCC23CC4CC(CC(C4)C2)C3)C(=N)N1CCCCC1CCCCC1,Active
2,N=C1NC[C@H](CCCCN2C[C@H](CC3CCCCC3)N(CCc3ccc(-c4ccccc4)cc3)C2=N)N1CCc1cccc(C(F)(F)F)c1,Active
3,N=C1NC[C@H](CCCCN2C[C@H](CC3CCCCC3)N(CCc3ccc(-c4ccccc4)cc3)C2=N)N1CCCCC1CCCCC1,Active
4,CCCCCCCN1C(=N)N(CCCC[C@H]2CNC(=N)N2CCc2cccc(C(F)(F)F)c2)C[C@H]1Cc1cccc2ccccc12,Active
5,CCCC[C@H]1CN(CCCC[C@H]2CNC(=N)N2CCc2cccc(C(F)(F)F)c2)C(=N)N1CCc1ccc(-c2ccccc2)cc1,Active
6,CCCC[C@H]1CN(CCCC[C@H]2CNC(=N)N2CCCCC2CCCCC2)C(=N)N1CCc1ccc(-c2ccccc2)cc1,Active
7,CCCC[C@H]1CN(CCCC[C@H]2CNC(=N)N2CCCCC2CCCCC2)C(=N)N1CCCCC1CCCCC1,Active
8,N=C1NC[C@H](CCCCN2C[C@@H](Cc3cccc4ccccc34)N(CCCCC3CCCCC3)C2=N)N1CCCCC1CCCCC1,Active
9,N=C1NC[C@H](CCCCN2C[C@H](CC3CCCCC3)N(CCCCC3CCCCC3)C2=N)N1CCC12CC3CC(CC(C3)C1)C2,Active
10,CCCCCCCN1C(=N)N(CCCC[C@H]2CNC(=N)N2CCC23CC4CC(CC(C4)C2)C3)C[C@H]1Cc1cccc2ccccc12,Active
11,N=C1NC[C@H](CCCCN2C[C@@H](Cc3cccc4ccccc34)N(CCCCC3CCCCC3)C2=N)N1CCC12CC3CC(CC(C3)C1)C2,inactive
